What was measured:
Type in all cases: functional
[1] = tested on: 786-0; assay: Anticancer activity against human 786-0 cells
How it was run: (§1)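 NCI 60-cell human tumour panel (leukemia, lung, colon, CNS, melanoma, ovarian, renal, prostate, breast). A first-stage single-dose screen at 10 µM was run. Compounds giving over 60% growth inhibition in at least eight lines went on to a five-dose response. Effect was plotted against log10 molar concentration per line. GI50 is the concentration giving 50% reduction in net protein increase versus control cells. LC50 is the concentration lethal to 50% of cells.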

[2] = tested on: COLO 205; assay: Anticancer activity against human COLO205 cells; how it was run: as §1
[3] = tested on: NCI-H522; assay: Anticancer activity against human NCI-H522 cells; how it was run: as §1
[4] = tested on: NCI-H226; assay: Anticancer activity against human NCI-H226 cells; how it was run: as §1
[5] = tested on: BT-549; assay: Anticancer activity against human BT549 cells; how it was run: as §1
[6] = tested on: NCI-H460; assay: Anticancer activity against human NCI-H460 cells; how it was run: as §1
[7] = tested on: ACHN; assay: Anticancer activity against human ACHN cells; how it was run: as §1
[8] = tested on: HCC 2998; assay: Anticancer activity against human HCC2998 cells; how it was run: as §1
[9] = tested on: SNB-19; assay: Anticancer activity against human SNB19 cells; how it was run: as §1
[10] = tested on: SW-620; assay: Anticancer activity against human SW620 cells
How it was run: (§2)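 NCI 60-cell-line panel. A single-dose (10 µM) prescreen was run first. Compounds giving over 60% growth inhibition in at least eight lines then went to five-dose response studies. Dose-response curves of effect versus log10 concentration. GI50 is the molar concentration giving a 50% reduction in net protein increase versus control cells. LC50 is the concentration lethal to 50% of cells.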

[11] = tested on: A498; assay: Anticancer activity against human A498 cells; how it was run: as §1
[12] = Anticancer activity against human Hs 578T cells; how it was run: as §1
[13] = tested on: MDA-MB-468; assay: Anticancer activity against human MDA-MB-468 cells; how it was run: as §1
[14] = tested on: SK-MEL-2; assay: Anticancer activity against human SK-MEL-2 cells; how it was run: as §1
[15] = tested on: LOX IMVI; assay: Anticancer activity against human LOXIMVI cells; how it was run: as §1
[16] = tested on: PC-3; assay: Anticancer activity against human PC3 cells; how it was run: as §1
[17] = tested on: OVCAR-5; assay: Anticancer activity against human OVCAR5 cells; how it was run: as §1
[18] = tested on: SF-539; assay: Anticancer activity against human SF539 cells; how it was run: as §1
[19] = tested on: SNB-75; assay: Anticancer activity against human SNB75 cells; how it was run: as §2
[20] = tested on: T47D; assay: Anticancer activity against human T47D cells; how it was run: as §2
[21] = tested on: SK-OV-3; assay: Anticancer activity against human SKOV3 cells; how it was run: as §1
[22] = tested on: TK-10; assay: Anticancer activity against human TK10 cells; how it was run: as §2
[23] = tested on: NCI-H23; assay: Anticancer activity against human NCI-H23 cells; how it was run: as §1
[24] = Anticancer activity against human […] cells; how it was run: as §1
[25] = tested on: HOP-92; assay: Anticancer activity against human HOP92 cells
How it was run: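 NCI 60-cell human tumour panel screen that includes non-small cell lung lines. The first stage used a single 10 µM dose. Compounds reaching more than 60% growth inhibition in at least eight lines went on to five-dose response testing. GI50 and LC50 came from curves of effect against log10 molar concentration. GI50 is the concentration giving a 50% reduction in net protein increase versus control cells.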

[26] = tested on: SF-295; assay: Anticancer activity against human SF295 cells; how it was run: as §1
[27] = tested on: UACC-257; assay: Anticancer activity against human UACC257 cells; how it was run: as §2
[28] = tested on: MDA-MB-435; assay: Anticancer activity against human MDA-MB-435 cells; how it was run: as §1
[29] = tested on: M14; assay: Anticancer activity against human M14 cells; how it was run: as §1
[30] = tested on: KM12; assay: Anticancer activity against human KM12 cells; how it was run: as §1
[31] = read-out: LC50 (the source's name)

N=C1NC(=O)/C(=C/c2cn(Cc3ccc(F)cc3)c3ccc(Cl)cc23)S1
GI50 [1]: 37.4 µM
CC50 [1, 31]: > 100 µM
GI50 [2]: > 100 µM
CC50 [2, 31]: > 100 µM
GI50 [3]: 11 µM
CC50 [3, 31]: > 100 µM
GI50 [4]: 80.7 µM
CC50 [4, 31]: > 100 µM
GI50 [5]: 98.8 µM
CC50 [5, 31]: > 100 µM
GI50 [6]: > 100 µM
CC50 [6, 31]: > 100 µM
GI50 [7]: > 100 µM
CC50 [7, 31]: > 100 µM
GI50 [8]: > 100 µM
CC50 [8, 31]: > 100 µM
GI50 [9]: > 100 µM
CC50 [9, 31]: > 100 µM
GI50 [10]: 38.3 µM
CC50 [10, 31]: > 100 µM
GI50 [11]: 31.5 µM
CC50 [11, 31]: > 100 µM
GI50 [12]: 3.67 µM
CC50 [12, 31]: > 100 µM
GI50 [13]: > 100 µM
CC50 [13, 31]: > 100 µM
GI50 [14]: > 100 µM
CC50 [14, 31]: > 100 µM
GI50 [15]: 2.32 µM
CC50 [15, 31]: > 100 µM
GI50 [16]: 23.6 µM
CC50 [16, 31]: > 100 µM
GI50 [17]: > 100 µM
CC50 [17, 31]: > 100 µM
GI50 [18]: 4.4 µM
CC50 [18, 31]: > 100 µM
GI50 [19]: 2.47 µM
CC50 [19, 31]: > 100 µM
GI50 [20]: > 100 µM
CC50 [20, 31]: > 100 µM
GI50 [21]: > 100 µM
CC50 [21, 31]: > 100 µM
GI50 [22]: 5.64 µM
CC50 [22, 31]: > 100 µM
GI50 [23]: 60.1 µM
CC50 [23, 31]: > 100 µM
GI50 [24]: > 100 µM
CC50 [24, 31]: > 100 µM
GI50 [25]: > 100 µM
GI50 [26]: > 100 µM
CC50 [26, 31]: > 100 µM
GI50 [27]: 0.013 µM
CC50 [27, 31]: 0.3 µM
GI50 [28]: 32.4 µM
CC50 [28, 31]: > 100 µM
GI50 [29]: 57.2 µM
CC50 [29, 31]: > 100 µM
GI50 [30]: 7.49 µM

— ChEMBL document CHEMBL1681666, “Synthesis and in vitro screening of novel N-benzyl aplysinopsin analogs as potential anticancer agents” (2011)
